Bioassay records deposited in PubChem BioAssay by Broad Institute.
S100A4 inh HTS: S100A4-myosin IIA interaction inhibition. 360,000 tested, 0.14% active. P26447. inhibition, % at 10.7 µM. S100A4/TAMRA-MyoIIA peptide fluorescence polarization;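 active = mean inhibition of at least 70% across replicates, with every replicate also reaching that level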
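Material: S100A4 monomer (human). Medium: Calcium-containing HEPES buffer, pH 7.2. Probe or stimulus: labelled myosin peptide probe, 5 nM. Compound dosing: one concentration per compound. Timing: polarization read 5 min after assay mix addition, stable 5–60 min. Benchmarks: DMSO as neutral control, TFP as positive control.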
ERp5 inh: inhibitors of human ERp5; Q15084; ERp5 insulin aggregation, absorbance 650 nm, 90 min; inhibition, % at 9.99 µM; 350,000 tested, 0.05% active;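 active = mean replicate inhibition above about 25%, with every replicate also reaching it, limit read from the data, passing the limit was not always enough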
Target sequence (Q15084 whole entry, looked up): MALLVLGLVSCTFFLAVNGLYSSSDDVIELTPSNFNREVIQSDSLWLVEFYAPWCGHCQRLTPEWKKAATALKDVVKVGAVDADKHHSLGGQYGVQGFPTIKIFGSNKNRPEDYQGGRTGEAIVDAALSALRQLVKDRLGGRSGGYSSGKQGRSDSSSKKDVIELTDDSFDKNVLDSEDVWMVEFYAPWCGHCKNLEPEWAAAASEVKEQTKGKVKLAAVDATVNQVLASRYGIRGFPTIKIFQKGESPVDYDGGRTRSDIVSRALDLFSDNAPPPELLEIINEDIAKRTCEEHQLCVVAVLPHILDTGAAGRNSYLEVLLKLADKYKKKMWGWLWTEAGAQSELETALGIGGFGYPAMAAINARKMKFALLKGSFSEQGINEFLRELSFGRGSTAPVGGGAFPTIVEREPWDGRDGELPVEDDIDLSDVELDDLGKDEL
ERAP1 HTS inh: blocks human ERAP1 aminopeptidase activity | recombinant ERAP1, Leu-AMC fluorescence, 60 min | inhibition, % at 10.7 µM | Q9NZ08 | 340,000 tested, 0.15% active | AID 652197;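 active = mean replicate inhibition of at least 30%, or all replicates individually reaching that 30% level; inactive = mean below 30% and not every replicate reaching it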
FGF22 binding: binders of recombinant human FGF22 by thermal shift | AID 651658 | activity (Tm shift, normalised), % at 9.99 µM | 340,000 tested, 1.5% active | Q9HCT0 | SYPRO orange fluorescence; percent of sucrose octasulfate shift, DMSO zero;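 active = mean Tm shift, scaled 0 neutral to 100 positive control, at about 1.3% or above, every replicate too, limit read from the data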
PDI inh: inhibitors of human protein disulfide isomerase; PDI insulin aggregation turbidity, A650, 90 min; inhibition, % at 10 µM; 350,000 tested, 0.052% active; AID 588391;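 active = mean inhibition across replicates of 30% or more, whatever share of single replicates reach that level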
Hits are given with their value; 0 = inactive; - = not tested or not shown; + = active, no number. Only a selection was taken, and hits are over-represented in it overall.

SMILES	S100A4 inh HTS	ERp5 inh	ERAP1 HTS inh	FGF22 binding	PDI inh
COc1ccc(NC(=O)CSc2nnc(NC(=O)c3ccccc3C(=O)O)s2)cc1	0	0	0	43	0
O=C(Cn1c(-c2ccccc2)c[n+]2ccsc12)c1ccc([N+](=O)[O-])cc1	0	0	0	42.9	0
COCC1CCN(Cc2nc(-c3ccc(OC)cc3)no2)CC1	0	0	0	43	0
COc1ccc(C#Cc2ccc([C@H]3[C@@H](CO)N4CCCCN(C(=O)Nc5ccccc5)C[C@@H]34)cc2)cc1	0	0	0	0	-
O=C(O)C1Cn2c(nc3c(c2=O)C2(CCCC2)Cc2ccccc2-3)S1 (configuration not stated)	0	0	0	43	0
CCS(=O)(=O)Nc1cccc(C2=NN(S(C)(=O)=O)C(c3ccccc3)C2)c1 (configuration not stated)	0	0	0	43.2	0
CCN1/C(=C/C(C)=C/c2sc3ccccc3[n+]2CC)Sc2ccccc21	+	0	0	0	0
C[C@@H]1CN([C@@H](C)CO)C(=O)c2cc(NC(=O)CCC(F)(F)F)ccc2O[C@@H]1CN(C)C(=O)Nc1ccc(F)cc1	96	0	0	0	-
Cc1cc(C)cc(NC(=S)N(Cc2ccc(Cl)cc2)Cc2ccc(C(=O)O)cc2)c1	0	0	0	-	0
Cc1ccccc1CN1[C@@H](Cc2ccccc2)COCCS1(=O)=O	-	-	-	-	0
CCN(CC(=O)Nc1ccc(NC(C)=O)cc1)C(=O)/C=C/c1ccccc1	0	0	0	0	0
COC(=O)CN1CC(=O)N(c2ccccc2)C1=S	0	0	0	43	0
O=C(NCc1ccco1)C12CC3CC(C1)CC(C(=O)NCc1ccco1)(C3)C2	-	-	-	-	0
O=C(c1cccc(F)c1)N1CCCCN2[C@H](CO)[C@H](c3ccc(-c4ccccc4)cc3)[C@@H]2C1	0	0	0	0	-
O=C(Nc1ccc2c(c1)OCO2)c1cccc(S(=O)(=O)N2CCOCC2)c1	0	0	0	0	0
C[C@H](CO)N1C[C@H](C)[C@@H](CN(C)C(=O)Nc2cccc3ccccc23)Oc2ccc(NC(=O)c3ccncc3)cc2CC1=O	0	0	0	0	-
Cc1ccc(C)c(NC(=O)c2cc[n+](C)cc2)c1	0	0	87.2	0	0
Cc1nn(CC(C)C)c(Cl)c1C(=O)NCC(C)(C)N1CCOCC1	0	0	0	0	0
CC(=O)Cc1nsc(NC(=O)c2ccc(COc3ccccc3Cl)o2)n1	0	0	0	0	0
COc1ccc(C(=O)CSc2nnc(CN3CCCC3)n2-c2ccc(F)cc2)c(OC)c1	0	0	0	44	0
CN(CC(=O)Nc1ccccc1Cl)C(=O)COC(=O)c1ccc(-c2ccc(O)cc2)cc1	0	0	0	0	0
Cc1oc(-c2ccccc2Cl)nc1CN1CCCC1c1ccc(F)cc1 (configuration not stated)	0	0	0	0	0
Cc1onc(-c2ccccc2)c1C(=O)N1CCN(c2ccccn2)CC1	0	0	0	0	0
C/C(CC(=O)Nc1ccc2c(c1)OCCO2)=N\NC(=O)c1cccc(O)c1	0	0	0	0	0
O=C(O)CCCCCNC(=O)/C=C/c1ccco1	0	0	0	0	0
SMILES	S100A4 inh HTS	ERp5 inh	ERAP1 HTS inh	FGF22 binding	PDI inh
COc1ccc(CC2(c3ccccc3)NC(=O)NC2=O)cc1 (configuration not stated)	0	0	0	43.3	0
COc1cc(N)c(Cl)cc1C(=O)OC(C)C(=O)Nc1cccc(S(=O)(=O)N2CCOCC2)c1 (configuration not stated)	0	0	0	0	0
COc1cc2[nH]c3ccccc3c2cc1C	0	0	0	0	-
O=C(O)c1ccc(C=NNC(=O)c2ccccc2NS(=O)(=O)c2cccs2)cc1	0	0	0	-	0
COC(=O)c1cc2c(c3c4cc(OC)ccc4n(S(=O)(=O)c4ccc(OC)cc4)c13)C(=O)N(Cc1ccc(C(F)(F)F)cc1)C2	0	0	0	0	-
CCOc1ccc(-c2nnc3ccc(SCC(=O)Nc4nc5ccccc5s4)nn23)cc1	0	0	0	6.6	0
CCCC12CN3CC(C)(CN(C1)C3c1ccc([N+](=O)[O-])o1)C2=O (configuration not stated)	0	0	0	0	0
O=C(c1ccc2c(c1)OCO2)N1CC(=O)N2[C@@H](CO)[C@H](c3ccc(C#Cc4ccccc4)cc3)[C@@H]2C1	114	0	0	-	-
O=C(NCc1ccco1)C1CC(c2ccc(Cl)cc2)=NO1 (configuration not stated)	0	0	0	43.0	0
O=C(c1ccccc1F)N1CC(=O)N2[C@@H](CO)[C@H](c3ccc(C#Cc4ccccc4)cc3)[C@@H]2C1	79	0	0	-	-
